Data reported in ChEMBL document CHEMBL2407002, “Simplification of antitumoral phenanthroindolizidine alkaloids: short synthesis of cytotoxic indolizidinone and pyrrolidine analogs” (2013).
Active and inactive are the calls of the source. The calls are words filed in the database; no cut-off is given here.

Columns and labels:
MCF7 [1] = assay: Cytotoxicity against human MCF7 cells assessed as cell mortality at 30 uM after 48 hrs by trypan blue exclusion assay relative to control; assay type: functional
In short: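 MCF-7 cells were cultured in DMEM + 10% FBS to 70% confluence. Compound was dissolved in DMSO (0.05%) and added to the medium for 48 h. Controls received 0.05% DMSO for the same period. Total cells, viable cells and mortality were calculated per compound and dose. Results are given as mean ± SEM of 5–6 assays, analysed by one-way ANOVA then Student's t test.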

SH-SY5Y [2] = assay: Cytotoxicity against human SH-SY5Y cells assessed as cell mortality at 30 uM after 48 hrs by trypan blue exclusion assay; assay type: functional, cell-based
In short: (§1)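 Pyrrolidine series: MCF-7 in DMEM and SHSY-5Y in DMEM/F12 with 10% FBS, grown to 70% confluence. Compounds in DMSO (0.05%) were added at 10 µM for 24 h or 30 µM for 48 h, with DMSO (0.05%) vehicle controls for the same period. Mortality was derived from trypan blue counts. Data are mean ± SEM of 5-6 assays, analysed by one-way ANOVA followed by Student's t test versus vehicle.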

MCF7 [3] = assay: Cytotoxicity against human MCF7 cells assessed as cell mortality at 10 uM after 24 hrs by trypan blue exclusion assay; assay type: functional, cell-based; in short: as §1
SH-SY5Y [4] = assay: Cytotoxicity against human SH-SY5Y cells assessed as cell mortality at 10 uM after 24 hrs by trypan blue exclusion assay; assay type: functional, cell-based; in short: as §1
MCF7 [5] = assay: Cytotoxicity against human MCF7 cells assessed as cell viability at 30 uM after 48 hrs by trypan blue staining-based assay; assay type: functional
In short: (§2)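 Indolizidinone series: MCF-7 grown in DMEM phenol red and SHSY-5Y in DMEM/F12 Ham's, each with 10% FBS, at 37 °C under 5% CO2 to 80% confluence. About 10 × 10⁶ cells were seeded, grown 24 h, then exposed 24 or 48 h to vehicle (0.05% DMSO) or increasing compound concentrations in DMSO. Viable cells were counted by trypan blue staining on a Vi-Cell-XR analyzer.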

SH-SY5Y [6] = assay: Cytotoxicity against human SH-SY5Y cells assessed as cell viability at 30 uM after 48 hrs by trypan blue staining-based assay; assay type: functional; in short: as §2
MCF7 [7] = assay: Cytotoxicity against human MCF7 cells assessed as increase in nuclear volume at 30 uM; assay type: functional, cell-based; conditions: TDE = time-dependent effect
In short: (§3)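 Cells were treated at 30 µM (0.05% DMSO vehicle controls) and examined microscopically over time, from 6 h up to 48 h. Changes scored were cell and nuclear volume, nucleolar refringency and cytoplasm vacuolization, compared with vehicle-treated cells.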

MCF7 [8] = assay: Cytotoxicity against human MCF7 cells assessed as cytoplasm vacuolization at 30 uM; assay type: functional, cell-based; conditions: TDE = time-dependent effect; in short: as §3
MCF7 [9] = assay: Cytotoxicity against human MCF7 cells assessed as nucleolar refringency at 30 uM; assay type: functional, cell-based; conditions: TDE = time-dependent effect; in short: as §3
MCF7 [10] = assay: Cytotoxicity against human MCF7 cells after 24 to 48 hrs by trypan blue exclusion assay; assay type: functional, cell-based; in short: as §2
SH-SY5Y [11] = assay: Cytotoxicity against human SH-SY5Y cells after 24 to 48 hrs by trypan blue exclusion assay; assay type: functional, cell-based; in short: as §2
SH-SY5Y [12] = assay: Cytotoxicity against human SH-SY5Y cells assessed as change in cell morphology at 30 uM after 48 hrs; assay type: functional, cell-based; in short: as §3
MCF7 [13] = assay: Cytotoxicity against human MCF7 cells assessed as increase in cellular volume at 30 uM; assay type: functional, cell-based; conditions: TDE = time-dependent effect; in short: as §3
MCF7 [14] = assay: Cytotoxicity against human MCF7 cells assessed as change in cell morphology at 30 uM after 48 hrs; assay type: functional, cell-based; in short: as §3
MCF7 [15] = assay: Cytotoxicity against human MCF7 cells assessed as cell death at 30 uM after 48 hrs by trypan blue staining-based assay relative to control; assay type: functional
In short: (§4)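 Cells grown at 37 °C, 5% CO2 to 80% confluence: MCF-7 in phenol red DMEM + 10% FBS, SH-SY5Y in DMEM/F12 Ham's + 10% FBS. About 10 × 10⁶ cells were seeded and grown 24 h, then exposed 48 h to compound in […] or to vehicle (0.05% DMSO). Viable cells were counted by trypan blue staining on an automated analyzer. Compared with vehicle.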

[16] = Cytotoxicity against human SH-SY5Y cells assessed as cell death at 30 uM after 48 hrs by trypan blue staining-based assay relative to control; assay type: functional; in short: as §4

SMILES | Activity (MCF7 [1]) | Activity (MCF7 [3]) | Activity (MCF7 [5]) | Activity (SH-SY5Y [6]) | also measured
O=C(C[C@H]1C[C@@H](O)CN1C(=O)Cc1ccccc1)c1ccco1 | Active | Active |  |  | Activity (SH-SY5Y [2]): Active; Activity (SH-SY5Y [4]): Active
O=C(CC1C[C@@H](O)CN1C(=O)Cc1ccccc1)c1ccc(Br)cc1 (stereo not given in full) | Active | Active |  |  | Activity (SH-SY5Y [2]): Active; Activity (SH-SY5Y [4]): Active
COc1ccc(C2=C(c3ccccc3)C(=O)N3C[C@H](O)C[C@H]3C2)cc1 |  |  | Active | Active | 
O=C1C(c2ccccc2)=C(c2ccc3ccccc3c2)C[C@H]2C[C@@H](O)CN12 |  |  | Active |  | 
O=C(CC1C[C@@H](O)CN1C(=O)Cc1ccccc1)c1ccco1 (stereo not given in full) | Active | Active |  |  | Activity (SH-SY5Y [2]): Active; Activity (SH-SY5Y [4]): Active
O=C1C(c2ccccc2)=C(c2ccc(-c3ccccc3)cc2)C[C@@H]2C[C@@H](O)CN12 |  |  | Active | Active | 
O=C1C(c2ccccc2)=C(c2ccccc2)C[C@@H]2C[C@@H](O)CN12 |  |  | Active |  | 
COc1ccc(C(=O)CC2C[C@@H](O)CN2C(=O)Cc2ccccc2)cc1 (stereo not given in full) | Active | Active |  |  | Activity (SH-SY5Y [2]): Active; Activity (SH-SY5Y [4]): Active
O=C1C(c2ccccc2)=C(c2ccco2)C[C@H]2C[C@@H](O)CN12 |  |  | Active |  | 
O=C1C(c2ccccc2)=C(c2ccco2)C[C@@H]2C[C@@H](O)CN12 |  |  | Active | Active | 
O=C1C(c2ccccc2)=C(c2ccc(Br)cc2)C[C@H]2C[C@@H](O)CN12 |  |  | Active |  | 
O=C1C(c2ccccc2)=C(c2ccccc2)C[C@H]2C[C@@H](O)CN12 |  |  | Active |  | 
Cn1cccc1C(=O)C[C@@H]1C[C@@H](O)CN1C(=O)Cc1ccccc1 | Active | Active |  |  | Activity (SH-SY5Y [2]): Active; Activity (SH-SY5Y [4]): Active
O=C(C[C@H]1C[C@@H](O)CN1C(=O)Cc1ccccc1)c1ccc(-c2ccccc2)cc1 | >=80% | Active |  |  | Activity (MCF7 [7]): tde; Activity (MCF7 [8]): tde; Activity (MCF7 [9]): tde; Activity (MCF7 [10]): Dose-dependent effect; Activity (SH-SY5Y [11]): Dose-dependent effect; Activity (SH-SY5Y [12]): Active; Activity (MCF7 [13]): tde
Cn1cccc1C1=C(c2ccccc2)C(=O)N2C[C@H](O)C[C@H]2C1 |  |  | Active | Active | 
O=C(C[C@@H]1C[C@@H](O)CN1C(=O)Cc1ccccc1)c1ccco1 |  |  |  |  | Activity (MCF7 [10]): Dose-dependent effect; Activity (SH-SY5Y [11]): Dose-dependent effect
O=C1C(c2ccccc2)=C(c2ccc3ccccc3c2)C[C@@H]2C[C@@H](O)CN12 |  |  | Active | Active | 
O=C1C(c2ccccc2)=C(c2ccc(Br)cc2)C[C@@H]2C[C@@H](O)CN12 |  |  | Active | Active | 
Cn1cccc1C(=O)CC1C[C@@H](O)CN1C(=O)Cc1ccccc1 (stereo not given in full) | Active | Active |  |  | Activity (SH-SY5Y [2]): Active; Activity (SH-SY5Y [4]): Active
Cn1cccc1C1=C(c2ccccc2)C(=O)N2C[C@H](O)C[C@@H]2C1 |  |  | Active | Active | 
O=C(C[C@@H]1C[C@@H](O)CN1C(=O)Cc1ccccc1)c1ccc(-c2ccccc2)cc1 | >=80% | Active |  |  | Activity (MCF7 [10]): Dose-dependent effect; Activity (SH-SY5Y [11]): Dose-dependent effect
COc1ccc(C2=C(c3ccccc3)C(=O)N3C[C@H](O)C[C@@H]3C2)cc1 |  |  | Active |  | 
O=C1C(c2ccccc2)=C(c2ccc(-c3ccccc3)cc2)C[C@H]2C[C@@H](O)CN12 |  |  | Active | Active | Activity (MCF7 [14]): Active; Activity (SH-SY5Y [12]): Active; Activity (MCF7 [15]): 80%; Activity [16]: 80%
